Consider one molecule from ChEMBL document CHEMBL4152363, “Andrographolide derivative as STAT3 inhibitor that protects acute liver damage in mice” (Bioorg Med Chem, 2018).

Data set [1] concerns the target T1, Signal transducer and activator of transcription 3 (Homo sapiens, UniProt P40763). Briefly: Inhibition of […] activation in human AD293 cells incubated […] for 16 hrs followed by compound addition measured after 4 hrs by luciferase reporter gene assay. The format is cell-based. For orientation: Reporter assays use an easily measured gene product as a stand-in for the process of interest.

Data set [2] deals with Mus musculus. As to the kind of experiment: Hepatoprotective activity against CCL4-induced acute liver damage in Balb/c mouse assessed as decrease in number of necrotic cells at 30 mg/kg, po qd for 7 days measured after 16 hrs post CCL4 challenge by hematoxylin-eosin staining based light microscopy. The format is functional, organism-based. A digest of the protocol:
(§1)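 Male BalB/C mice given oral 30 mg/kg daily for 7 days, then sc CCl4 (40% in olive oil, 10 ml/kg); sacrificed 16 h later; livers fixed in 10% formaldehyde, paraffin sections stained with H&E or Masson's trichrome, light microscopy, ≥3 sections per liver; n=5, two experiments.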

The subject of data set [3] is Mus musculus. As to the kind of experiment: Reduction in MMP13 mRNA expression level in CCL4-induced acute liver damage in Balb/c mouse at 30 mg/kg, po qd for 7 days measured after 16 hrs post CCL4 challenge by qRT-PCR method. The format is functional, organism-based. A digest of the protocol:
(§2)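 Mice given 30 mg/kg orally once daily 7 days before sc CCl4 (40% in olive oil, 10 ml/kg); livers harvested 16 h later, PBS-washed, stored at −70 °C for RNA extraction and transcript quantification; n=5, two independent experiments.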
For orientation: Real-time PCR tracks product formation cycle by cycle.

The target of data set [4] is T1, Signal transducer and activator of transcription 3. As to the kind of experiment: Inhibition of IFNgamma-stimulated STAT3 activation in human AD293 cells incubated with IFNgamma for 16 hrs followed by compound addition measured after 24 hrs by luciferase reporter gene assay. The class given is cell-based. A digest of the protocol:
(§3)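 AD-293 or HeLa cells in DMEM/10% FBS stimulated with 20 pg/mL IFN-γ; compound treatment 24 h; luciferase activity measured in cell extracts; EC50 derived.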

In data set [5] the test system is Mus musculus. As to the kind of experiment: Reduction in SMAD2 mRNA expression level in liver of CCL4-induced acute liver damage in Balb/c mouse at 30 mg/kg, po qd for 7 days measured after 16 hrs post CCL4 challenge by qRT-PCR method. The class given is functional, organism-based. A digest of the protocol:
as §2

Data set [6] relates to Mus musculus. Briefly: Antiinflammatory activity in CCL4-induced acute liver damage Balb/c mouse model assessed as decrease in serum IL-6 levels at 30 mg/kg, po qd for 7 days measured after 16 hrs post CCL4 challenge. The format is functional, organism-based. A digest of the protocol:
(§4)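 BalB/C males dosed orally 30 mg/kg daily for 7 days, then sc CCl4 (40% in olive oil, 10 ml/kg); serum collected 16 h post-CCl4 after CO2 anaesthesia, stored at −70 °C until IL-6, MCP-1 or TGF-β analysis; n=5.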

In data set [7] the test system is Mus musculus. As to the kind of experiment: Antiinflammatory activity in CCL4-induced acute liver damage Balb/c mouse model assessed as decrease in serum MCP-1 levels at 30 mg/kg, po qd for 7 days measured after 16 hrs post CCL4 challenge. The class given is functional, organism-based. A digest of the protocol: as §4
For data set [8], the system named is Mus musculus. Briefly: Hepatoprotective activity against CCL4-induced acute liver damage in Balb/c mouse assessed as increase in number of PCNA positive cells at 30 mg/kg, po qd for 7 days measured after 16 hrs post CCL4 challenge by hematoxylin staining based immunohistochemistry method. The format is functional, organism-based. A digest of the protocol: (§5)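 Liver sections from mice dosed orally 30 mg/kg daily 7 days then sc CCl4, killed 16 h after; H2O2 block, goat serum/BSA/gelatin blocking 1 h RT, primary antibody (α-SMA, Ki67, PCNA or STAT3) 4 °C overnight, HRP secondary, DAB, hematoxylin counterstain; >30 fields at 400× quantified; n=5.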

Data set [9] addresses T1, Signal transducer and activator of transcription 3. Briefly: Inhibition of IFNgamma-stimulated STAT3 activation in human HeLa cells incubated with IFNgamma for 16 hrs followed by compound addition measured after 24 hrs by luciferase reporter gene assay. The class given is cell-based. A digest of the protocol:
as §3

For data set [10], the system named is Mus musculus. Briefly: Reduction in SMAD3 mRNA expression level in liver of CCL4-induced acute liver damage in Balb/c mouse at 30 mg/kg, po qd for 7 days measured after 16 hrs post CCL4 challenge by qRT-PCR method. The format is functional, organism-based. A digest of the protocol: as §2
The test system of data set [11] is Mus musculus. As to the kind of experiment: Reduction in serum AST level in CCL4-induced acute liver damage in Balb/c mouse at 30 mg/kg, po qd for 7 days measured after 16 hrs post CCL4 challenge […]. The format is functional, organism-based.
The subject of data set [12] is Mus musculus. As to the kind of experiment: Reduction in MMP9 mRNA expression level in CCL4-induced acute liver damage in Balb/c mouse at 30 mg/kg, po qd for 7 days measured after 16 hrs post CCL4 challenge by qRT-PCR method. The class given is functional, organism-based. A digest of the protocol: as §2
For data set [13], the target named is T1, Signal transducer and activator of transcription 3. Briefly: Inhibition of IL-6 stimulated STAT3 activation in human AD293 cells incubated with IL-6 for 16 hrs followed by compound addition measured after 6 hrs by luciferase reporter gene assay. The class given is cell-based. A digest of the protocol:
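AD-293 cells stimulated with 2.5 μg/mL IL-6; compound treatment 6 h; luciferase activity read from cell extracts; EC50 derived.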

Data set [14] concerns Mus musculus. Briefly: Reduction in SMAD4 mRNA expression level in liver of CCL4-induced acute liver damage in Balb/c mouse at 30 mg/kg, po qd for 7 days measured after 16 hrs post CCL4 challenge by qRT-PCR method. The format is functional, organism-based. A digest of the protocol: as §2
The target of data set [15] is T1, Signal transducer and activator of transcription 3. As to the kind of experiment: Inhibition of IFNgamma-stimulated GFP/FLAG-tagged STAT3 dimerization in human AD293 cells at 10 uM incubated for 6 hrs by Western blot analysis. The format is cell-based. A digest of the protocol: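 AD-293 cells co-transfected 48 h with GFP- and FLAG-tagged STAT3 plasmids, then IFN-γ with or without compound for 6 h; 100 μg lysate (RIPA) immunoprecipitated with anti-FLAG and protein G beads; blots probed for GFP and FLAG, chemiluminescent detection.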
(A western blot detects proteins with antibodies after separation by electrophoresis.)

Data set [16] relates to AD293. As to the kind of experiment: Cytotoxicity against human AD293 cells. The format is cell-based. As to conditions: ad293. A digest of the protocol: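 AD-293 or HeLa cells grown in high-glucose DMEM with 10% FBS and 1% penicillin-streptomycin; compound exposure 24 h; cytotoxicity reported as CC10.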
The target of data set [17] is T1, Signal transducer and activator of transcription 3. Briefly: Inhibition of IFNgamma-stimulated STAT3 phosphorylation at Tyr705 residues in human AD293 cell lysates incubated with IFNgamma followed by compound addition at 10 uM by Western blot analysis. A digest of the protocol:
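AD-293 cells treated with 1 μg/mL IFN-γ alone or with compounds at 10 μM; phospho- and total STAT1 and STAT3 assessed by western blot; representative of at least three independent experiments.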

Data set [18] deals with Mus musculus. Briefly: Hepatoprotective activity against CCL4-induced acute liver damage in Balb/c mouse assessed as decrease in hepatic damage at 30 mg/kg, po qd for 7 days measured after 16 hrs post CCL4 challenge by hematoxylin-eosin staining based light microscopy. The format is functional, organism-based. A digest of the protocol: as §1
The test system of data set [19] is Mus musculus. As to the kind of experiment: Hepatoprotective activity against CCL4-induced acute liver damage in Balb/c mouse assessed as increase in number of Ki67 positive cells at 30 mg/kg, po qd for 7 days measured after 16 hrs post CCL4 challenge by hematoxylin staining based immunohistochemistry method. The class given is functional, organism-based. A digest of the protocol:
as §5

Activity calls are given as the source filed them. The rule behind the calls is not given here. Some results are limits rather than exact numbers.

T1 sequence (P40763 whole entry): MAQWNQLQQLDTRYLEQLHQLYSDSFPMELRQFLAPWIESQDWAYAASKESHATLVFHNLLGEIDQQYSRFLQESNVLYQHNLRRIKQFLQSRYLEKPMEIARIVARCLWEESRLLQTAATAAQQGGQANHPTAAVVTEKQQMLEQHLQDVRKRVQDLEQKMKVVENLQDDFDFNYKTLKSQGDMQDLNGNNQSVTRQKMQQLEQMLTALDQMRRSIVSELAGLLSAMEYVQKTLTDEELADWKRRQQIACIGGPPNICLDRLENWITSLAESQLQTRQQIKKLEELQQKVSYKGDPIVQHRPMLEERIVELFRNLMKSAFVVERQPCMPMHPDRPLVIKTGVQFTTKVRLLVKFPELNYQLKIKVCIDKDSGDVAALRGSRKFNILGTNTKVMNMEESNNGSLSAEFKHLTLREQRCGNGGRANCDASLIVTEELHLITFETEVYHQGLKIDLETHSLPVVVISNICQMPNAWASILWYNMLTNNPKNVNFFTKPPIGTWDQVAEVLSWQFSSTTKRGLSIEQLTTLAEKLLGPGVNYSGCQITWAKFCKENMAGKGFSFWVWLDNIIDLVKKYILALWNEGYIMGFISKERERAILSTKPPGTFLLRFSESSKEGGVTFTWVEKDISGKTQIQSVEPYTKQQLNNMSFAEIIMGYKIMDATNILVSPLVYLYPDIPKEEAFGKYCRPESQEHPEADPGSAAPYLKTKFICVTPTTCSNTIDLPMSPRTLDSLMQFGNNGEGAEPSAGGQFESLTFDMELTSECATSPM

Usually EC50 stands for the concentration giving half of the maximal effect. A high value points to a less potent agent. For orientation: inhibition means the drop in the measured response relative to a control, in per cent. `CC(C)(C)[Si](C)(C)O[C@@H]1COC(=O)/C1=C/C[C@@H]1[C@]2(CC[C@H]3[C@@]1(C)CCC(=O)[C@@]3(C)CO)CO2`: the EC50 in [1] is above 10 µM; in [4], 5.99 µM; in [9], 5.9 µM; in data set [13] it was 3.95 µM. The outcome in data set [2], in data set [3], in [6], in data set [7], in data set [8] and in data set [18] was Active. In addition, in data set [19], the result was Active. Also, the outcome in data set [5], in [10], in data set [11], in data set [12] and in [14] was inactive. For the same molecule, in data set [15], the inhibition entry is “Active”. Moreover, the CC10 in [16] was above 10 µM. The molecule also gave an inhibition in data set [17] above 50%.
